Measured values as given in ChEMBL document CHEMBL3997832, “Development of MBRI-001, a deuterium-substituted plinabulin derivative as a potent anti-cancer agent” (Bioorg Med Chem Lett, 2017).

How the values were obtained:
[1] = Metabolic stability in rat plasma assessed as esterase-mediated amide bond hydrolysis at 1 uM measured up to 100 mins by LC-MS/MS analysis; assay type: ADME; details: isolated protein
[2] = Metabolic stability in rat liver microsomes assessed as esterase-mediated amide bond hydrolysis at 2 uM measured up to 150 mins by LC-MS/MS analysis; assay type: ADME; details: 2.5 h
[3] = Elimination rate constant in Wistar rat at 5 mg/kg, iv; assay type: ADME, organism-based; details: in vivo
Outline: (§1)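 Wistar rats, single intravenous dose of 5 mg·kg⁻¹, n=5; plasma concentration–time profile sampled, mean ± SD. Parameters (ke, t1/2, Tmax, Cmax, AUClast, AUC0–∞, Vz, CL, MRT) derived from the plasma curve.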

[4] = Half life in Wistar rat at 5 mg/kg, iv; assay type: ADME, organism-based; details: in vivo; outline: as §1
[5] = Tmax in Wistar rat at 5 mg/kg, iv; assay type: ADME, organism-based; details: in vivo; outline: as §1
[6] = Cmax in Wistar rat at 5 mg/kg, iv; assay type: ADME, organism-based; parameters: dose 5 mg/kg, route intravenous; details: in vivo; outline: as §1
[7] = AUClast in Wistar rat at 5 mg/kg, iv; assay type: ADME, organism-based; parameters: dose 5 mg/kg, route intravenous, time 0 - last; details: in vivo; outline: as §1
[8] = Observed AUC (0 to infinity) in Wistar rat at 5 mg/kg, iv; assay type: ADME, organism-based; parameters: dose 5 mg/kg, time infinity, route intravenous; details: in vivo; outline: as §1
[9] = Observed apparent volume of distribution in Wistar rat at 5 mg/kg, iv; assay type: ADME, organism-based; details: in vivo, read-out: Vz; outline: as §1
[10] = Observed clearance in Wistar rat at 5 mg/kg, iv; assay type: ADME, organism-based; details: in vivo; outline: as §1
[11] = MRTlast in Wistar rat at 5 mg/kg, iv; assay type: ADME, organism-based; details: in vivo; outline: as §1
NCI-H460 [12] = experiment: Cytotoxicity against human NCI-H460 cells assessed as decrease in cell viability after 72 hrs by MTT assay; assay type: functional, cell-based; details: NCI-H460, 72 h
NCI-H446 = experiment: Cytotoxicity against human NCI-H446 cells assessed as decrease in cell viability after 72 hrs by MTT assay; assay type: functional, cell-based; details: NCI-H446, 72 h
Jurkat = experiment: Cytotoxicity against human Jurkat cells assessed as decrease in cell viability after 72 hrs by MTT assay; assay type: functional, cell-based
NCI-H460 [13] = experiment: Antitumor activity against human NCI-H460 cells xenografted in iv dosed nude mouse assessed as tumor growth inhibition administered every 2 days for 21 days; assay type: functional, organism-based; details: tested as the 2H-labelled form
Outline: (§2)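 NCI-H460 xenografts in nude mice, dosed intravenously at 3, 6 or 12 mg/kg every two days for 21 consecutive days (Q3D7); docetaxel 10 mg/kg as positive control. Tumor volumes followed, tumors excised and weighed at end of dosing; inhibitory rate calculated versus vehicle group; mean ± SD.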

NCI-H460 [14] = experiment: Antitumor activity against human NCI-H460 cells xenografted in nude mouse assessed as tumor growth inhibition at 10 mg/kg, iv administered every 2 days for 21 days relative to vehicle-treated control; assay type: functional; details: read-out: TGI
Outline: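 Nude mice bearing human NCI-H460 lung carcinoma xenografts, dosed by intravenous injection every two days for 21 consecutive days (legend states Q3D7), alongside vehicle controls. Tumor volumes were followed over the dosing period. At the end, tumors were excised and weighed, and inhibitory rates were calculated relative to vehicle. Data given as mean ± SD.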

Mus musculus [15] = experiment: Toxicity in nude mouse xenografted with human NCI-H460 cells assessed as decrease in body weight at 10 mg/kg, iv administered every 2 days for 21 days; assay type: organism-based; parameters: scale not given: the % may be the effect or the level left; details: in vivo
Outline: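 NCI-H460 lung carcinoma xenografts in nude mice, with intravenous injection every two days over 21 consecutive days (legend: Q3D7). Body weights were recorded across the administration period as a toxicity read-out. Data given as mean ± SD.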

NCI-H460 [16] = experiment: Antitumor activity against human NCI-H460 cells xenografted in nude mouse assessed as tumor growth inhibition at 3 mg/kg, iv administered every 2 days for 21 days relative to vehicle-treated control; assay type: functional; details: read-out: TGI; outline: as §2
NCI-H460 [17] = experiment: Antitumor activity against human NCI-H460 cells xenografted in nude mouse assessed as tumor growth inhibition at 6 mg/kg, iv administered every 2 days for 21 days relative to vehicle-treated control; assay type: functional; details: read-out: TGI; outline: as §2
NCI-H460 [18] = experiment: Antitumor activity against human NCI-H460 cells xenografted in nude mouse assessed as tumor growth inhibition at 12 mg/kg, iv administered every 2 days for 21 days relative to vehicle-treated control; assay type: functional; details: read-out: TGI; outline: as §2
[19] = Drug uptake in tumor of nude mouse xenografted with human NCI-H460 cells at 3 mg/kg, iv administered every 2 days for 21 days; assay type: ADME, organism-based, Neoplasm; details: read-out: Drug uptake
Outline: (§3)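 Nude mice bearing NCI-H460 xenografts given compound intravenously at 3, 6 or 12 mg/kg every two days for 21 days. Concentration in excised tumor tissue measured at end of treatment, expressed as ng/g.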

[20] = Drug uptake in tumor of nude mouse xenografted with human NCI-H460 cells at 6 mg/kg, iv administered every 2 days for 21 days; assay type: ADME, organism-based, Neoplasm; details: read-out: Drug uptake; outline: as §3
[21] = Drug uptake in tumor of nude mouse xenografted with human NCI-H460 cells at 12 mg/kg, iv administered every 2 days for 21 days; assay type: ADME, organism-based, Neoplasm; details: read-out: Drug uptake; outline: as §3
Mus musculus [22] = experiment: Toxicity in nude mouse xenografted with human NCI-H460 cells assessed as decrease in body weight at 3 to 12 mg/kg, iv administered every 2 days for 21 days; assay type: organism-based; details: in vivo
Outline: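 Nude mice bearing NCI-H460 xenografts dosed intravenously at 3, 6 or 12 mg/kg every two days for 21 days (Q3D7). Body weights recorded over the dosing period; mean ± SD.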

SMILES | Stability [1] | Stability [2] | k el [3] [s⁻¹] | half-life [4] [min] | Tmax [5] [min] | Cmax [6] [ng/mL] | AUC(0-t) [7] [ng·h/mL] | AUC(0-inf) [8] [ng·h/mL] | Vd [9] [L/kg] | clearance [10] [mL/min/kg] | MRT last [11] [min] | IC50 (NCI-H460 [12]) [nM] | IC50 (NCI-H446) [nM] | IC50 (Jurkat) [nM] | other results
CC(C)(C)c1[nH]cnc1/C=c1\[nH]c(=O)/c(=C/c2ccccc2)[nH]c1=O [PLINABULIN] | Stable | Stable | 0.000189 | 67.8 | 1.2 | 5040 | 721 | 723 | 11.4 | 121 | 30 | 33.9 | 44.2 | 3.3 | TGI (NCI-H460 [13]): Dose-dependent effect
CC(=O)O[C@@]12CO[C@@H]1C[C@H](O)[C@@]1(C)C(=O)[C@H](O)C3=C(C)[C@@H](OC(=O)[C@H](O)[C@@H](NC(=O)OC(C)(C)C)c4ccccc4)C[C@@](O)([C@@H](OC(=O)c4ccccc4)[C@H]21)C3(C)C [DOCETAXEL ANHYDROUS] | – | – | – | – | – | – | – | – | – | – | – | – | – | – | inhibition in vivo at 10 mg/kg (NCI-H460 [14]): 40%; Activity (Mus musculus [15]): 18.3%
[2H]/C(c1nc[nH]c1C(C)(C)C)=c1/[nH]c(=O)/c(=C/c2ccccc2)[nH]c1=O | Stable | Stable | 0.000139 | 88.2 | 1.2 | 7280 | 1520 | 1520 | 7.72 | 58.8 | 101 | 33.2 | 22 | 4.3 | inhibition in vivo at 3 mg/kg (NCI-H460 [16]): 28.8%; inhibition in vivo at 6 mg/kg (NCI-H460 [17]): 44.8%; inhibition in vivo at 12 mg/kg (NCI-H460 [18]): 48%; concentration at 21 days [19]: 316 ng/g; concentration at 21 days [20]: 809 ng/g; concentration at 21 days [21]: 2490 ng/g; Activity (Mus musculus [22]): Non-Toxic
